ChEMBL document CHEMBL3259662 (ACS Med Chem Lett, 2014)
≈ marks a conversion by molar mass, not a printed value. Each block holds one compound with its values, some of them ahead of it. Calls of active or inactive are those of the source. The calls are words filed in the database; no cut-off is given here.

Legend:
Cryptococcus neoformans [1] = assay: Antifungal activity against Cryptococcus neoformans ATCC 90113 after 70 to 74 hrs by CLSI method; type: functional, organism-based; details: for IC50 / MIC: Cryptococcus neoformans, ATCC 90113
Method in brief: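 Growth inhibition of C. neoformans per the CLSI protocol. […] MIC is the lowest test concentration with no detectable growth. MFC is the lowest concentration killing 100% of the organism.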

[2] = Selectivity index, ratio of cytotoxicity for human SKOV3 cells to IC50 for Cryptococcus neoformans ATCC 90113; type: toxicity, cell-based, SK-OV-3; details: read-out: Selectivity Index
[3] = Selectivity index, ratio of cytotoxicity for pig LLC-PK1 cells to IC50 for Cryptococcus neoformans ATCC 90113; type: toxicity, cell-based; details: read-out: Selectivity Index
[4] = Selectivity index, ratio of cytotoxicity for human SK-MEL cells to IC50 for Cryptococcus neoformans ATCC 90113; type: toxicity, cell-based; details: read-out: Selectivity Index
Lipid bilayer = assay: Binding affinity to small unilamellar vesicles assessed as destruction of membrane by transmission electron microscopy
Method in brief: (§1)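 Small unilamellar vesicles were made by a literature method, either EYPC/EYPG or EYPC/cholesterol, and incubated with or without peptide. Samples were deposited on carbon-coated copper grids, negatively stained with 2% (w/v) phosphotungstic acid and imaged by TEM to judge vesicle integrity and morphology.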

Cryptococcus neoformans [5] = assay: Ratio of amphotericin B MFC to compound MFC for Cryptococcus neoformans ATCC 90113 after 70 to 74 hrs by CLSI method; type: functional
Pichia kudriavzevii = assay: Antifungal activity against Candida krusei by CLSI method; type: functional, organism-based
[6] = Selectivity index, ratio of cytotoxicity for African green monkey Vero cells to IC50 for Cryptococcus neoformans ATCC 90113; type: toxicity, cell-based; details: read-out: Selectivity Index
SK-MEL = assay: Cytotoxicity against human SK-MEL cells assessed as cell viability after 48 hrs by neutral red uptake assay; type: cell-based
Method in brief: (§2)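 Neutral red uptake assay in human cancer lines SK-MEL, KB, BT-549 and SK-OV-3 and in noncancerous mammalian kidney cells VERO and LLC-PK1. The highest tested concentration was 10 μg/mL.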

Candida albicans = assay: Antifungal activity against Candida albicans by CLSI method; type: functional, organism-based
Escherichia coli = assay: Antibacterial activity against Escherichia coli ATCC 35218 after 16 to 20 hrs by CLSI method; type: functional, organism-based
KB = assay: Cytotoxicity against human KB cells assessed as cell viability after 48 hrs by neutral red uptake assay; type: cell-based; method in brief: as §2
[7] = Selectivity index, ratio of cytotoxicity for human BT549 cells to IC50 for Cryptococcus neoformans ATCC 90113; type: toxicity, cell-based, BT-549; details: read-out: Selectivity Index
[8] = Binding affinity to EYPC/EYPG assessed as disruption of SUVs integrity by transmission electron microscopy; method in brief: as §1
Aspergillus fumigatus = assay: Antifungal activity against Aspergillus fumigatus by CLSI method; type: functional, organism-based
SK-OV-3 = assay: Cytotoxicity against human SKOV3 cells assessed as cell viability after 48 hrs by neutral red uptake assay; type: cell-based; details: sk-ov-3, 48 h; method in brief: as §2
[9] = Selectivity index, ratio of cytotoxicity for human KB cells to IC50 for Cryptococcus neoformans ATCC 90113; type: toxicity, cell-based; details: read-out: Selectivity Index
LLC-PK1 = assay: Cytotoxicity against pig LLC-PK1 cells assessed as cell viability after 48 hrs by neutral red uptake assay; type: cell-based, Sus scrofa; details: llc-pk1, 48 h; method in brief: as §2
Nakaseomyces glabratus = assay: Antifungal activity against Candida glabrata by CLSI method; type: functional, organism-based
[10] = Binding affinity to EYPC/cholesterol by transmission electron microscopy; method in brief: as §1
Vero = assay: Cytotoxicity against African green monkey Vero cells assessed as cell viability after 48 hrs by neutral red uptake assay; type: cell-based; details: chlorocebus sabaeus; method in brief: as §2
BT-549 = assay: Cytotoxicity against human BT549 cells assessed as cell viability after 48 hrs by neutral red uptake assay; type: cell-based; details: bt-549, 48 h; method in brief: as §2
Staphylococcus aureus [11] = assay: Antibacterial activity against methicillin-resistant Staphylococcus aureus ATCC 33591 after 16 to 20 hrs by CLSI method; type: functional, organism-based
Staphylococcus aureus [12] = assay: Antibacterial activity against Staphylococcus aureus ATCC 29213 by CLSI method; type: functional, organism-based
[13] = Retention time of the compound by reverse phase HPLC analysis; type: physicochemical
Method in brief: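 Reverse-phase HPLC on a C-18 column (25 cm × 4.6 mm, 5 μM) at 1 mL/min over 40 min. The gradient ran 85−5% with A = 0.1% TFA in H2O and B = 0.1% TFA in CH3CN. Detection was at 220 nm.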

[14] = Staphylococcus aureus, ATCC 33591
[15] = Staphylococcus aureus, ATCC 33591, read-out: IC50

- IC50 (Cryptococcus neoformans [1]): 0.07 µg/mL (≈ 0.102 µM)
- MIC (Cryptococcus neoformans [1]): 0.16 µg/mL (≈ 0.232 µM)
- Activity (Lipid bilayer): Active
- Activity [8]: Active
- Activity [10]: inactive
SMILES: CC(C)(C)c1ccc(-c2nc(C[C@H](NC(=O)[C@@H](N)CCCNC(=N)N)C(=O)N[C@@H](CCCNC(=N)N)C(=O)NCc3ccccc3)c[nH]2)cc1
- MFC100 (Cryptococcus neoformans [1]): 0.16 µg/mL (≈ 0.232 µM)
- selectivity ratio [2]: > 143
- selectivity ratio [3]: > 143
- selectivity ratio [4]: > 143
- Ratio (Cryptococcus neoformans [5]): 8
- Activity (Pichia kudriavzevii): inactive
- selectivity ratio [6]: > 143
- Activity (SK-MEL): > 10 µg/mL
- Activity (Candida albicans): inactive
- Activity (Escherichia coli): inactive
- Activity (KB): > 10 µg/mL
- selectivity ratio [7]: > 143
- Activity (Aspergillus fumigatus): inactive
- Activity (SK-OV-3): > 10 µg/mL
- selectivity ratio [9]: > 143
- Activity (LLC-PK1): > 10 µg/mL
- Activity (Nakaseomyces glabratus): inactive
- Activity (Vero): > 10 µg/mL
- Activity (BT-549): > 10 µg/mL

SMILES: N=C(N)NCCC[C@H](NC(=O)[C@H](Cc1c[nH]c(-c2ccc(-c3ccccc3)cc2)n1)NC(=O)[C@@H](N)CCCNC(=N)N)C(=O)NCc1ccccc1
- MFC100 (Cryptococcus neoformans [1]): 0.16 µg/mL (≈ 0.226 µM)
- IC50 (Cryptococcus neoformans [1]): 0.1 µg/mL (≈ 0.141 µM)
- MIC (Cryptococcus neoformans [1]): 0.16 µg/mL (≈ 0.226 µM)
- selectivity ratio [2]: > 100
- selectivity ratio [3]: > 100
- selectivity ratio [4]: > 100
- Ratio (Cryptococcus neoformans [5]): 8
- Activity (Pichia kudriavzevii): inactive
- selectivity ratio [6]: > 100
- Activity (SK-MEL): > 10 µg/mL
- Activity (Candida albicans): inactive
- Activity (Escherichia coli): inactive
- Activity (KB): > 10 µg/mL
- IC50 (Staphylococcus aureus [11]): Not Active
- MBC100 (Staphylococcus aureus [11]): inactive
- MIC (Staphylococcus aureus [11]): inactive
- selectivity ratio [7]: > 100
- IC50 (Staphylococcus aureus [12]): 15.4 µg/mL (≈ 21.7 µM)
- MBC100 (Staphylococcus aureus [12]): inactive
- MIC (Staphylococcus aureus [12]): inactive
- Activity (Aspergillus fumigatus): inactive
- Activity (SK-OV-3): > 10 µg/mL
- selectivity ratio [9]: > 100
- Activity (LLC-PK1): > 10 µg/mL
- Activity (Nakaseomyces glabratus): inactive
- Activity (Vero): > 10 µg/mL
- Activity (BT-549): > 10 µg/mL

- IC50 (Cryptococcus neoformans [1]): 0.43 µg/mL (≈ 0.649 µM)
- MIC (Cryptococcus neoformans [1]): 0.63 µg/mL (≈ 0.951 µM)
SMILES: COc1ccc(-c2nc(C[C@H](NC(=O)[C@@H](N)CCCNC(=N)N)C(=O)N[C@@H](CCCNC(=N)N)C(=O)NCc3ccccc3)c[nH]2)cc1
- MFC100 (Cryptococcus neoformans [1]): 0.63 µg/mL (≈ 0.951 µM)
- selectivity ratio [2]: > 23.3
- selectivity ratio [3]: > 23.3
- selectivity ratio [4]: > 23.3
- Ratio (Cryptococcus neoformans [5]): 2
- Activity (Pichia kudriavzevii): inactive
- selectivity ratio [6]: > 23.3
- Activity (SK-MEL): > 10 µg/mL
- Activity (Candida albicans): inactive
- Activity (Escherichia coli): inactive
- Activity (KB): > 10 µg/mL
- selectivity ratio [7]: > 23.3
- Activity (Aspergillus fumigatus): inactive
- Activity (SK-OV-3): > 10 µg/mL
- selectivity ratio [9]: > 23.3
- Activity (LLC-PK1): > 10 µg/mL
- Activity (Nakaseomyces glabratus): inactive
- Activity (Vero): > 10 µg/mL
- Activity (BT-549): > 10 µg/mL

SMILES: CC(C)(C)OC(=O)N[C@@H](CCCNC(=N)N)C(=O)N[C@@H](Cc1c[nH]c(-c2ccc(-c3ccccc3)cc2)n1)C(=O)N[C@@H](CCCNC(=N)N)C(=O)NCc1ccccc1
- MFC100 (Cryptococcus neoformans [1]): 0.31 µg/mL (≈ 0.383 µM)
- IC50 (Cryptococcus neoformans [1]): 0.2 µg/mL (≈ 0.247 µM)
- MIC (Cryptococcus neoformans [1]): 0.31 µg/mL (≈ 0.383 µM)
- selectivity ratio [2]: > 50
- selectivity ratio [3]: > 50
- Retention_time [13]: 24.04 min
- selectivity ratio [4]: > 50
- Ratio (Cryptococcus neoformans [5]): 4
- Activity (Pichia kudriavzevii): inactive
- selectivity ratio [6]: > 50
- Activity (SK-MEL): > 10 µg/mL
- Activity (Candida albicans): inactive
- Activity (Escherichia coli): inactive
- Activity (KB): > 10 µg/mL
- MBC100 (Staphylococcus aureus [11]): 20 µg/mL (≈ 24.7 µM)
- MIC (Staphylococcus aureus [11]; [14]): 20 µg/mL (≈ 24.7 µM)
- IC50 (Staphylococcus aureus [11]; [15]): 10.8 µg/mL (≈ 13.3 µM)
- selectivity ratio [7]: > 50
- IC50 (Staphylococcus aureus [12]): 6.88 µg/mL (≈ 8.5 µM)
- MBC100 (Staphylococcus aureus [12]): inactive
- MIC (Staphylococcus aureus [12]): 20 µg/mL (≈ 24.7 µM)
- Activity (Aspergillus fumigatus): inactive
- Activity (SK-OV-3): > 10 µg/mL
- selectivity ratio [9]: > 50
- Activity (LLC-PK1): > 10 µg/mL
- Activity (Nakaseomyces glabratus): inactive
- Activity (Vero): > 10 µg/mL
- Activity (BT-549): > 10 µg/mL

SMILES: CC(C)(C)OC(=O)N[C@@H](CCCNC(=N)N)C(=O)N[C@@H](Cc1c[nH]c(-c2ccc(C(C)(C)C)cc2)n1)C(=O)N[C@@H](CCCNC(=N)N)C(=O)NCc1ccccc1
- MFC100 (Cryptococcus neoformans [1]): 0.63 µg/mL (≈ 0.798 µM)
- IC50 (Cryptococcus neoformans [1]): 0.18 µg/mL (≈ 0.228 µM)
- MIC (Cryptococcus neoformans [1]): 0.63 µg/mL (≈ 0.798 µM)
- selectivity ratio [2]: > 55.6
- selectivity ratio [3]: > 55.6
- Retention_time [13]: 24.41 min
- selectivity ratio [4]: > 55.6
- Ratio (Cryptococcus neoformans [5]): 2
- Activity (Pichia kudriavzevii): inactive
- selectivity ratio [6]: > 55.6
- Activity (SK-MEL): > 10 µg/mL
- Activity (Candida albicans): inactive
- Activity (Escherichia coli): inactive
- Activity (KB): > 10 µg/mL
- MBC100 (Staphylococcus aureus [11]): inactive
- MIC (Staphylococcus aureus [11]; [14]): 20 µg/mL (≈ 25.3 µM)
- IC50 (Staphylococcus aureus [11]; [15]): 11.5 µg/mL (≈ 14.6 µM)
- selectivity ratio [7]: > 55.6
- IC50 (Staphylococcus aureus [12]): 12.5 µg/mL (≈ 15.9 µM)
- MBC100 (Staphylococcus aureus [12]): inactive
- MIC (Staphylococcus aureus [12]): 20 µg/mL (≈ 25.3 µM)
- Activity (Aspergillus fumigatus): inactive
- Activity (SK-OV-3): > 10 µg/mL
- selectivity ratio [9]: > 55.6
- Activity (LLC-PK1): > 10 µg/mL
- Activity (Nakaseomyces glabratus): inactive
- Activity (Vero): > 10 µg/mL
- Activity (BT-549): > 10 µg/mL
